# Bioassay records as filed in PubChem.
# A selection: hits, their analogues and other compounds. The true share with any hit is near 1%.
# TLR9-MyD88 inh = TLR9-MyD88 interaction inhibition; Q9NR96+Q99836; CHO BLA complementation TLR9-MyD88, CCF4 FRET ratio; inhibition, % at 4.98 µM; 340,000 compounds, 0.21% hits;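 active = inhibition above the mean over all tested compounds plus 3 SD, cut at about 21% in these data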;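 note: 0% = DMSO only wells and 100% = clavulanate BLA inhibitor control wells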
# TLR4-MyD88 BLA = blocks binding of human TLR4 to MyD88; inhibition, % at 8.4 µM; HeLa CL3-4 TLR4/MyD88 BLA complementation, FRET ratio; O00206+Q99836; 200,000 compounds, 0.18% hits; in the data active = inhibition above about 25%;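 note: 0% = vehicle and 100% = reference inhibitor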
# MT stabilize HCS = stabilizes microtubules in HeLa cells | 200,000 compounds, 0.83% hits | HeLa tubulin immunostaining HCS, 24 h; share of cells brighter than vehicle mean+2SD | AID 2205 | % tubulin-high responders, % at 10 µM;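 active = plate Z-score above 3 for both tubulin-high and condensed-nucleus cell shares, with cell loss under 80%, at 10 µM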;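 note: anti alpha tubulin signal scored within the nucleus-defined area of each cell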
# Hsp70 act = switches on Hsp70 transcription | HeLa Hsp70 promoter luciferase reporter, luminescence; scaled: vehicle 0, proteasome-inhibitor control 100% | activation, % at 10 µM | 200,000 compounds, 0.04% hits | AID 1203;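 active = activation above the mean across all tested compounds plus 3 SD, cutoff set per campaign, cut at about 5.5% in these data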;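 note: 100% = MG132 at 30 µM as the positive control and 0% = DMSO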
# b-catenin transl = beta-catenin nuclear translocation modulation. HeLa beta-catenin nuclear translocation, immunofluorescence imaging. nuclear translocation activity, % at 5 µM. 190,000 compounds, 0.3% hits;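 active = nuclear translocation activity above 50% at 5 µM, with a well cell count of 50 or more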;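 note: per-cell ratio of nuclear to cytoplasmic median beta-catenin stain intensity; plate controls were DMSO negative control for no effect and GSK-3 inhibitor IX positive control for full effect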
#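 System: HeLa cells, endogenous beta-catenin; compound dosing: 5 µM primary single dose, 0.1% DMSO, 0.02–20 µM confirmation series; incubation: 24 h compound exposure at 37°C, 5% CO2; signal: beta-catenin immunofluorescence imaging with DAPI; evaluation: % activation, nuclear-to-cytoplasmic median beta-catenin signal ratio per cell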
# NOD2-RIPK2 inh = inhibitors of human NOD2-RIPK2 interaction. 360,000 compounds, 0.38% hits. O43353. inhibition, % at 4.98 µM. CHO BLA complementation NOD2-RIPK2, CCF4 ratio; in the data active = inhibition above about 21%;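 note: 0% = vehicle only and 100% = reference blocker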
# Target sequence (O43353 whole entry, looked up): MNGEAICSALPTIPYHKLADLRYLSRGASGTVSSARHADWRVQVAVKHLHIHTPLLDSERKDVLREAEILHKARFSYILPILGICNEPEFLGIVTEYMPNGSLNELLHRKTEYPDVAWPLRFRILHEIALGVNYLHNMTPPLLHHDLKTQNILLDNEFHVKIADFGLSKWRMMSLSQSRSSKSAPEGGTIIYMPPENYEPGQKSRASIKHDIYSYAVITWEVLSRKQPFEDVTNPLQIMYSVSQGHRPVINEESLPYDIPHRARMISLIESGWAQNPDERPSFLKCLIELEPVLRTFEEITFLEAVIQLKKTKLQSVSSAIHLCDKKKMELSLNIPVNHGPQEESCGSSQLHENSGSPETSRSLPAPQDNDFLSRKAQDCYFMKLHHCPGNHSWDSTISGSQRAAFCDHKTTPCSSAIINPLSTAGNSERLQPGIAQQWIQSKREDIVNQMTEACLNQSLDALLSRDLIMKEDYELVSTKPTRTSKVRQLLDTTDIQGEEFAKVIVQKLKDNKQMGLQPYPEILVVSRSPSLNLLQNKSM
# * = called active by the depositor; . = not tested or not shown.
SMILES,TLR9-MyD88 inh,TLR4-MyD88 BLA,MT stabilize HCS,Hsp70 act,b-catenin transl,NOD2-RIPK2 inh
COC(=O)Nc1ccc(S(=O)(=O)N2CCCCC2C(=O)O)cc1 (stereo unspecified),-4,-4,3,0,-3,-11
Cc1cccc(C(=O)N/N=C/c2cc(Br)c(Br)o2)c1,3,-11,11*,0,.,7
C#CCOCCOCCOCCNc1nc(N2CCN(C(=O)CCCCCCCCCCNC(=O)[C@H](CCCCN)n3cc(CCO)nn3)CC2)nc(N2CCN(C(=O)CCCCCCCCCCNC(=O)[C@H](CCCN=C(N)N)n3cc(C[C@@H](C)CC)nn3)CC2)n1,22*,.,.,.,.,20
CCOC(=O)COc1cccc2c(=O)n(CC(=O)NCc3ccc4c(c3)OCO4)ccc12,2,-4,19*,0,64*,7
COc1cc(C2C3=C(Nc4ncnn42)c2ccccc2CC3)cc(OC)c1OC (stereo unspecified),-6,4,18*,1,135*,5
CCC(=O)N(CCC1(c2ccccc2OC)CCOC(C(C)C)C1)Cc1ccco1 (stereo unspecified),-6,.,.,.,-4,-2
CCOC(=O)Nc1ccc(S(=O)(=O)N2CCOCC2)cc1,-4,-1,4,0,-1,2
O=c1cc(-c2ccccc2[N+](=O)[O-])oc2ccccc12,2,11,12*,0,10,4
Cc1cc(CNC[C@H]2O[C@@H](n3ccc(=O)[nH]c3=O)[C@H](O)[C@@H]2O)no1,.,.,.,.,.,-1
CCCN1CCC(=NNc2ccc(S(=O)(=O)N(CC)CC)cc2[N+](=O)[O-])CC1,5,3,14,0,112*,-12
CCN(CC)c1ccc2c(c1)OC(N)=C(C#N)C2c1cccnc1 (stereo unspecified),0,7,20*,1,65*,2
O=[N+]([O-])c1ccc(NN=Cc2ccc(O)cc2)nc1,11,.,.,.,.,4
Cc1ccc(S(=O)(=O)N2CC(C)N(C(=O)N3CCOCC3)C2C)cc1 (stereo unspecified),2,.,.,.,.,-11
Cc1ccc(C)c(CC(=O)N2CCCCC2c2cc(C(=O)Nc3cccc(C#N)c3)no2)c1 (stereo unspecified),.,.,.,.,.,13
CC(C)NC(=S)NNc1ncnc2sc3c(c12)CC(C)(C)OC3,.,.,.,.,.,2
COc1ccc(S(=O)(=O)N2c3ccccc3OCC2C(C)(C)C)cc1 (stereo unspecified),-2,10,14*,0,9,-9
CN(C)S(=O)(=O)c1cccc(NC(=O)CSc2nc3c(cc2C#N)C(=O)CC(C)(C)C3)c1,8,-7,24*,0,6,-6
CCOc1ccc(C2=Nc3ccccc3C(c3ccc(N4CCOCC4)cc3)=NN2)cc1,-3,-5,35*,0,.,3
COc1ccc(Cn2c(=O)c3[nH]cnc3n(-c3ccccc3C)c2=O)cc1,0,.,.,.,73*,-6
COc1ccc(C(O)C(CN2CCOCC2)c2ccccc2)cc1F (stereo unspecified),9,0,3,0,-1,2
c1cn2c(NC3CCCCC3)c(-c3ccc(SC4CCCCC4)cc3)nc2cn1,1,.,.,.,.,3
O=S(=O)(c1ccc(Nc2ccc(-c3ccc4c(c3)OCCO4)nn2)cc1)N1CCCC1,-8,3,12*,0,.,8
CC1=C(C(=O)Nc2ccccc2F)C(c2ccsc2)C2=C(CC(C)(C)CC2=O)N1 (stereo unspecified),-5,-6,15*,0,0,2
CCCCCCCCn1ccc(=N)cc1,2,.,.,.,2,-15
O=C(NNC(=O)c1ccncc1)Nc1cc(Cl)ccc1Cl,-19,.,.,.,.,-6
SMILES,TLR9-MyD88 inh,TLR4-MyD88 BLA,MT stabilize HCS,Hsp70 act,b-catenin transl,NOD2-RIPK2 inh
CC(=O)Oc1cccc(N2C(=O)c3ccc(C(=O)O)cc3C2=O)c1,-7,-4,4,-1,.,-1
CCCCC(=O)N(C)c1c(CC)nc2c(OCC(=O)c3ccc(F)cc3)cccn12,.,.,.,.,.,4
COc1ccc(C[C@H]2CN3C(=NC[C@@H]3Cc3ccccc3)N2CCNC(=O)c2ccc(C)c(Br)c2)cc1,-1,-3,82,0,2,3
CCCN1CCC(=NNc2ccc(S(N)(=O)=O)cc2[N+](=O)[O-])CC1,7,-5,4,0,-3,3
Nc1nnc(CCS(=O)(=O)c2cc(Cl)ccc2Cl)s1,-6,-4,3,0,.,-6
C=CCn1c(C)cc(C2=NNC(=NCc3ccccc3)SC2)c1C,6,11,15*,0,37,-3
CC(=O)c1ccc2c3c(cccc13)C(=O)N(c1c(C)nn(C)c1C)C2=O,6,13,2,0,1,0
O=C(Nc1nccs1)c1cn(-c2ccccc2)nc1-c1ccccc1,8,5,34*,0,.,0
CCOc1cc(N2CCOCC2)c(OCC)cc1NS(=O)(=O)c1ccc(Cl)s1,-1,-3,40*,0,10,9
O=C(Nc1nnc([C@@H]2C[C@H](O)[C@@H](CO)O2)s1)c1cccc(C(F)(F)F)c1,.,.,.,.,.,-7
Cc1cc(=O)c2cc3nc(-c4cccnc4)oc3c(Br)c2o1,.,.,.,.,-3,.
Clc1cccc(Cl)c1COc1ccccc1CNn1cnnc1,-17,6,22*,0,3,-4
O=C1NC(=O)C(c2ccccc2)(c2ccc(Cl)cc2Cl)N1 (stereo unspecified),-9,.,.,.,.,-17
Cc1ccc(Oc2c(CO)c(-c3ccccc3)nn2C)cc1,3,1,18*,0,1,-12
COc1cc(C2C=C(c3cccs3)Nc3ncnn32)cc(OC)c1OC (stereo unspecified),65*,17,3,0,119*,80*
NS(=O)(=O)c1ccc(CNC(=S)NCc2ccc(Cl)cc2)cc1,-12,-6,11*,0,1,1
CC1(C)Cc2nc3sc4c(SCC(=O)NCc5ccco5)ncnc4c3cc2CO1,-2,-1,29*,0,59*,3
COc1ccc(N2CCc3c(C)nc4c(OC)cccc4c32)cc1,8,-1,26*,0,104*,1
O=C1/C(=C/c2ccccc2)NC(=S)N1C(c1ccccc1)c1ccccc1,-5,3,36*,0,61*,-5
CCC(C)n1c(SCC(=O)Nc2cc(C)on2)nc2ccccc2c1=O (stereo unspecified),-3,-3,39*,0,-1,-4
CC(C)Cc1ccc(C(=O)NCCOc2ccccc2)o1,2,.,.,.,.,-6
Cc1ccc(NC(=O)c2ccc(Cl)c(N3C(=O)C=CC3=O)c2)cc1,18,19,2,0,1,51*
O=C1CSC(c2cn(-c3ccccc3)nc2-c2cc3ccccc3oc2=O)N1Cc1ccccc1 (stereo unspecified),6,-2,31*,-1,.,-5
Cc1ccc(-c2nc3ccccc3o2)cc1NC(=S)NC(=O)/C=C/c1ccco1,-9,-17,33,0,-3,1
CN(C)c1ccc(NC(=O)C2C3C=CC(C3)C2C(=O)O)cc1 (stereo unspecified),-6,.,.,.,.,-7
